Bioassay records as filed in PubChem BioAssay.
Compounds with a hit are over-represented: about 0.89% of the library has one in this group of screens.
ABCB6 inh 2 – blocks the human ABCB6 transporter; Q9NP58; K562-ABCB6 porphyrin accumulation, flow cytometry, 1 h; hits give low values; fluorescence ratio to DMSO, % at 10 µM; 360,000 tested, 0.19% active; AID 602162;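 active = fluorescence ratio to DMSO below 75%, the collection mean minus 3 SD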;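 note: signal is porphyrin accumulated inside mitochondria; 100% equals median channel fluorescence of DMSO control wells; lower ratio means ABCB6 inhibition with less porphyrin fluorescence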
Target sequence (Q9NP58 whole entry, looked up): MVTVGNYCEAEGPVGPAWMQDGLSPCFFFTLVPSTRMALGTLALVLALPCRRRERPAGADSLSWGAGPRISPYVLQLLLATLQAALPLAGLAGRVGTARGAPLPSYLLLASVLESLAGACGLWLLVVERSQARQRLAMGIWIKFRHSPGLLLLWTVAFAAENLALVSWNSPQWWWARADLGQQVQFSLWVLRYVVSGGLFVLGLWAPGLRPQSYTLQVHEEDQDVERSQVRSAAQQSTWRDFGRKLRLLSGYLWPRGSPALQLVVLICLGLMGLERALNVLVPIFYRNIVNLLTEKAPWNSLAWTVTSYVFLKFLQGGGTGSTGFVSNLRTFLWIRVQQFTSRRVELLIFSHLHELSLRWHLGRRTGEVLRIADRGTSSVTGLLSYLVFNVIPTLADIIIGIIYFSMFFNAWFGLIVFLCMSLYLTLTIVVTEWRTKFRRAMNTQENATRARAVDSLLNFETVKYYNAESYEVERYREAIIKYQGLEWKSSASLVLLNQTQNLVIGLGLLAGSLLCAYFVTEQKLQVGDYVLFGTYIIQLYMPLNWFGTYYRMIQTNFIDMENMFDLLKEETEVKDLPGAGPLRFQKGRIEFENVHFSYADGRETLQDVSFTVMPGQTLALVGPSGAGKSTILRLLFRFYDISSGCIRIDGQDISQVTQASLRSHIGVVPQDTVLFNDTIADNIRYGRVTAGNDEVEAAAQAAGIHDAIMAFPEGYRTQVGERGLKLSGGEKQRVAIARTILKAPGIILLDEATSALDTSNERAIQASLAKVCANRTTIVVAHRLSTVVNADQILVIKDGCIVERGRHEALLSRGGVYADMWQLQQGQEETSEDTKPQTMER
hiPSC survival – enhancers of human iPSC single-cell survival; hiPSC single-cell survival, ATPlite luminescence; 100% = ROCK inhibitor wells, 0% = DMSO; 360,000 tested, 0.044% active; survival enhancement, % at 20 µM; in the data active = survival enhancement above about 18%;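 note: cells exposed to compounds for 16 hours before the ATP read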
PG9 binder – PG9 antibody binding by small molecule; TR-FRET gp120-PG9 antibody binding; inhibition, % at 6.7 µM; 360,000 tested, 0.43% active; AID 624416; in the data active = inhibition above about 8.5%
Arrestin-AP2 inh – human beta-arrestin and AP2 interaction inhibition; FITC-arrestin peptide / GST-AP2 beads, flow cytometry; AP2 beta2 appendage carries R879A mutation; inhibition, % at 10 µM; 340,000 tested, 0.31% active;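 active = inhibition above a set limit, near 3 SD of compounds lacking own fluorescence, cut at about 54% in these data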;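 note: plate controls were DMSO wells for no effect and 5 µM unlabelled arrestin peptide for full effect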
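test system = AP2 appendage R879A on GSH beads | buffer or medium = PBS plus Tween 20 (0.05%) and BSA (0.1%) | incubation = 12 min plus 1 h, RT | detection = bead flow cytometry, FITC channel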
* hit, by the source's call; / = no result given.

SMILES | ABCB6 inh 2 | hiPSC survival | PG9 binder | Arrestin-AP2 inh
Cc1nn(Cc2ccc(F)cc2)c2sc(C(=O)Nc3nccs3)cc12 | 93.0 | -4.4 | 15.5* | 5.3
COC(=O)C1=C(C)N(Cc2cccc(C(F)(F)F)c2)C(=NCc2cc(OC)c(OC)c(OC)c2)NC1c1ccccc1C(F)(F)F (stereo not given) | / | / | -1.6 | /
O=C(Nc1cc(-c2nc3ccccc3s2)ccc1Cl)c1ccc2c(c1)OCO2 | 101.0 | 2.0 | 0.9 | 6.4
CCCCCCCCN1C(=O)[C@@H](CC(=O)NCCCN2CCCC2=O)C[C@@]2(C(=O)OC)C1=C[C@H](C(C)(C)C)O[C@@H]2C | / | / | -0.8 | /
C[C@@H](C(=O)NCCc1c[nH]c2ccccc12)[C@@H]1C[C@@]1(C)[C@@H](NC(=O)OCc1ccccc1)c1ccccc1 | 74.0* | -3.0 | 0.0 | -3.3
CC(=O)C1=C(C)N(Cc2ccc(F)cc2)C(=S)NC1c1ccccc1 (stereo not given) | / | / | -3.1 | /
C=CCN(CC=C)C[C@@H]1CSCCS(=O)(=O)N1 | / | / | 0.2 | /
O=C(O)CCCCN1C(=O)C=CC1=O | / | / | 0.4 | /
COc1ccc(C(CNC(=O)c2cccc(S(=O)(=O)Nc3ccccc3OC)c2)N2CCCCC2)cc1 (stereo not given) | 100.0 | -0.5 | 0.6 | -5.5
C1CCN(c2nc3nonc3nc2N2CCCC2)C1 | 90.0 | 22.3* | 1.1 | -3.1
CCOc1ccc(C(=O)CCC(=O)NNC(=O)c2ccncc2)cc1 | 95.0 | -0.1 | 0.3 | -9.4
Cc1cc(C)c2nc(N3CCN(C)CC3)c(C#N)cc2c1 | 92.0 | 21.2* | -1.6 | 0.8
O=C(NCc1ccccc1)[C@@H]1CCCN1C(=O)[C@H]1CCCN1C(=O)C1CCCCC1 | / | / | -1.7 | /
C=C(C)COc1ccc2oc(C)c(C(=O)OCCOC)c2c1 | 67.0* | 2.6 | -2.9 | -3.3
CC1(C)Cc2c(C#N)c(NCC3CCCO3)nc(-c3ccco3)c2CO1 (stereo not given) | 107.0 | 19.6* | 1.3 | 9.0
O=C(NCCCN1CCCCCC1)c1ccc(CS(=O)(=O)Cc2ccccc2F)o1 | 101.0 | 28.3* | 1.5 | 0.9
CCOC(=O)c1nn(-c2ccc(F)cc2)c(=O)cc1OCC(=O)Nc1cccc(C)c1 | 99.0 | -0.5 | 10.7* | -0.3
O=C(Nc1nnc(SCc2ccccc2)s1)c1cccc([N+](=O)[O-])c1 | 96.0 | -1.1 | 0.0 | 10.7
CC1CCN(c2nc3nonc3nc2N2CCC(C)CC2)CC1 | 108.0 | -2.2 | -0.6 | -3.0
CC1C/C(=C/c2ccncc2)C(=O)/C(=C/c2ccncc2)C1 (stereo not given) | 105.0 | 52.7* | 2.3 | -15.4
CC1(C)Cc2nc3sc4c(=O)n(CC(=O)NCc5ccccc5)cnc4c3cc2CO1 | 95.0 | -4.5 | 49.8* | -2.6
CC(OC(=O)C1CSC2(c3ccc(F)cc3)CCC(=O)N12)C(=O)NC(N)=O (stereo not given) | 100.0 | -2.2 | -1.2 | 3.6
CCC(OC(=O)c1ccc(S(C)(=O)=O)c([N+](=O)[O-])c1)C(=O)NC1C2CC3CC(C2)CC1C3 (stereo not given) | 101.0 | 30.0* | 0.8 | /
COc1ccc(-n2nnnc2SCC(=O)NNC(=O)c2ccc([N+](=O)[O-])cc2)cc1 | 69.0* | -2.1 | -3.2 | 4.8
COC(=O)[C@H](Cc1ccccc1)N1CC=CS1(=O)=O | / | / | -0.1 | /
SMILES | ABCB6 inh 2 | hiPSC survival | PG9 binder | Arrestin-AP2 inh
O=C1CSC(=S)N1/N=C/c1ccc(O)c(O)c1O | 99.0 | -0.6 | / | 56.8*
CC(Oc1ccccc1)C(=O)Nc1nc(-c2ccncc2)cs1 (stereo not given) | 101.0 | 25.1* | -0.2 | 30.4
CC(=O)Nc1cccc(/C(C)=N/NC(=O)c2cccc(S(=O)(=O)N3CCCC3)c2)c1 | 72.0* | -1.2 | -0.2 | /
CCN1C/C(=C\c2cccc([N+](=O)[O-])c2)C(=O)/C(=C/c2cccc([N+](=O)[O-])c2)C1 | 89.0 | 55.8* | 0.7 | 0.0
Cc1ccc2nc(Cl)c3nnnn3c2c1 | 101.0 | 29.5* | / | -7.0
Cn1c(SCC(=O)NC2CCCCC2)nnc1-c1ccccn1 | 87.0 | 0.5 | -0.8 | 35.4
COc1cc2nc(NC(=O)c3ccccc3)sc(=O)c2cc1OC | 97.0 | -0.1 | 25.2* | 9.8
COc1ccc(C2NC(=S)N(Cc3ccc(Cl)cc3)C(C)=C2C(C)=O)cc1 (stereo not given) | / | / | -1.8 | /
CCOC(=O)/C(=C\c1ccc(C)cc1)NC(=O)c1ccccc1 | 70.0* | -3.5 | 0.8 | 3.7
O=C(Nc1ccncc1)c1cc(S(=O)(=O)N2CCOCC2)ccc1Cl | 103.0 | 25.6* | 0.6 | -0.8
Cc1ccc(-c2nnc3sc(C4COc5ccccc5O4)nn23)cc1 (stereo not given) | 101.0 | 0.4 | -0.1 | 5.7
Cc1ccc2cc(/C=C(\C#N)C(N)=O)c(N3CCCCC3)nc2c1 | 106.0 | -0.9 | -0.1 | -6.7
Cc1ccc(C(=O)N/C(=C\c2ccc([N+](=O)[O-])cc2)C(=O)NCCc2ccccc2)cc1 | 71.0* | 0.3 | -1.4 | 8.8
CNS(=O)(=O)c1cccc(C(=O)NCC2(N3CCOCC3)CCCCC2)c1 | 95.0 | 1.5 | -1.1 | -10.4
CC1(C)CC(=O)C=C(c2ccc(COC(=O)c3ccc(Br)cc3)cc2)C1=O | / | / | -2.7 | /
Cc1cccc(CS(=O)(=O)c2ncc(Cl)c(C(=O)NCc3ccccc3)n2)c1 | 97.0 | -0.4 | 1.9 | -0.4
CCOC(=O)C(=O)/C(=C\N(C)C)c1onc(-c2c(F)cccc2Cl)c1C(=O)OC | 94.0 | 20.5* | -1.5 | -1.3
Cc1ccc(C2=NC(C)(C)N=C2SCC(=O)Nc2ccc(Cl)cc2)cc1 | 66.0* | -2.4 | -0.6 | 13.5
Cc1ccc2nc(-c3ccc(CN4CCC5(CC4)CNc4ccccc45)cc3)c(-c3ccccc3)nc2c1 | / | / | -0.3 | /
COc1cccc(C(=O)NCC(=O)N/N=C/c2ccc3c(c2)OCO3)c1 | 73.0* | 0.6 | -2.7 | 15.6
Nn1c(SCC(=O)NCCC2=CCCCC2)nnc1-c1cccnc1 | 91.0 | 0.2 | -0.8 | -4.9
COc1cccc(C(=O)N[C@H](C(=O)N2CCC[C@H]2C(=O)NCc2ccccc2)C(C)C)c1 | / | / | 2.5 | /
O=C(NCCCN1CCCCCC1)C1CC(=O)N(CCc2ccccc2)C1 (stereo not given) | 105.0 | 19.2* | -0.2 | -3.1
COCCNC(=O)C(c1ccc(C)cc1)N(CCOC)C(=O)CCC(=O)Nc1ccccn1 (stereo not given) | 97.0 | -0.2 | -1.8 | 1.0
CC(OC(=O)c1ccc(S(C)(=O)=O)c([N+](=O)[O-])c1)C(=O)NC1C2CC3CC(C2)CC1C3 (stereo not given) | 96.0 | 24.5* | 0.8 | /
C[C@H](CO)N1C[C@H](C)[C@@H](CN(C)S(=O)(=O)c2ccc(F)cc2)Oc2ccc(NC(=O)Nc3ccccc3)cc2C1=O | 92.0 | 0.5 | -1.0 | -5.2
